# XiGFP reactiv = X-chromosome reactivation activator; XiGFP mouse fibroblasts, % GFP-positive cells imaging, 3 d; cells co-treated with 5-aza-dC sensitizer; scaled so ellipticine positive control = 100%; activation, % at 7.58 µM; 0.055% of 360,000 active;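 active means mean normalized replicate activation at least 10% and every replicate at or above 10%; inconclusive means only one of the two criteria met; inactive means mean below 10% and not all replicates reach 10%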;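 further: 0% = median of on-plate neutral control wells and 100% = ellipticine 6 µM median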
#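 assay system = SV40-immortalized XiGFP fibroblast cells, line 68-5-11 | buffer or medium = DMEM plus 5-aza-dC sensitizer | doses = single-point pinned compound dosing | times = 3-day compound exposure, then 15 min fixation at room temperature | benchmarks = positive control ellipticine, 6 µM final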
# FN deposit inh = fibronectin deposition inhibition | inhibition, % at 12.6 µM | AH1F fibroblasts, Alexa488-fibronectin deposition fluorescence, overnight | 0.086% of 350,000 active | AID 743247;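 active means mean inhibition across replicates of 30% or more, regardless of how many single replicates reach that level; inconclusive means mean under 30% yet at least half of replicates reach 30%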;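 further: positive control wells lacked labelled fibronectin entirely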
#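 Material – AH1F fibroblast monolayer, labelled fibronectin deposition · Reagent – labelled fibronectin 24 nM · Timing – 1 h adhesion, overnight exposure · Measured by – fluorescence at 485 nm excitation, 525 nm emission · Read-out – inhibition of fibronectin deposition signal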
# DENV2 CPE = protects cells from dengue virus 2 cytopathic effect | CPE inhibition, % at 9.99 µM | DENV2-infected cells, cytopathic effect rescue, plate reader | 1.7% of 350,000 active | AID 651640; in the data active means CPE inhibition above about 20%, passing the limit was not always enough; inconclusive means no clear call, values can overlap the other calls; tested in BHK-21 cells;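 further: 0% = median of neutral control wells and 100% = median of positive control wells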
# PGC1a acetyl inh = lowers PGC1a acetylation signal in U2OS cells | 0.17% of 350,000 active | AID 651687 | inhibition, % at 15.6 µM | AlphaScreen anti-acetyl-lysine; with virally co-expressed GCN5 acetyltransferase;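 active means every replicate shows inhibition of at least 40%; inconclusive means mean inhibition at least 40% but some replicate below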;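 further: 0% = neutral control wells and 100% = positive control wells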
# Cneo AK release = causes C. neoformans cell lysis | adenylate kinase release luminescence, 4 h; normalised: neutral wells 0, clomiphene wells 100 | lysis activity, % at 15 µM | AID 651654 | 0.2% of 360,000 active;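 active means mean lysis activity across replicates of at least 80%, whatever share of replicates individually reach that level; inactive means mean lysis activity below 80%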
#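 Assay system: Cryptococcus neoformans yeast cells / Dosing: single-point compound dose / Timing: 4 h at 37 °C static, read 1 h later / Measured by: luminescence of released adenylate kinase using an AK detection reagent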
# F508del corr = correctors of CFTR F508del function in bronchial epithelial cells; activity (quench increase), % at 7.58 µM; CFBE cells, YFP halide quenching; stimulated with forskolin plus potentiator P3; % fluorescence drop versus neutral controls; 0.36% of 350,000 active; AID 720511;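 active means mean added fluorescence quench of at least 8% versus neutral control, with both replicates also reaching 8%; inconclusive means only one of the mean or replicate conditions met; inactive means mean below 8% and not both replicates reaching 8%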;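 further: cells transiently co-express mutant CFTR-F508del with the halide-sensitive YFP; corrector assay measuring rescue of mutant channel to the surface after 24 h compound exposure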
# An asterisk follows results filed as active; ? = inconclusive; nt = no result shown. Compounds with a hit are over-represented: about 1.9% of the library has one in this group of screens.
SMILES,XiGFP reactiv,FN deposit inh,DENV2 CPE,PGC1a acetyl inh,Cneo AK release,F508del corr
CC(C)NC(=O)Nc1ccc2c(c1)C(=O)N([C@H](C)CO)C[C@@H](C)[C@H](CN(C)C(=O)CCCN(C)C)OCCCC[C@@H](C)O2,0.1,10.2,2.3,7.0,-0.5,0.0
COc1ccc([C@@H]2CC=C(C(=O)O)[C@H](c3cccc(Cl)c3)N2S(=O)(=O)c2ccc(C)cc2)cc1OC,-0.3,1.6,-9.6,nt,0.7,-0.7
Cc1onc(-c2ccccc2)c1C(=O)N/N=C/c1c(F)cccc1Cl,0.1,-4.6,79.3*,nt,-0.9,-2.1
O=C(C[C@H]1CC[C@@H](NC(=O)C2CCOCC2)[C@@H](CO)O1)NCc1ccccc1Cl,-0.1,-3.0,3.6,5.6,6.0,-0.7
CO[C@@H]1CN(C)C(=O)c2cc(NC(=O)NC(C)C)ccc2OC[C@@H](C)N(Cc2cncnc2)C[C@H]1C,-0.4,-10.3,nt,1.0,2.0,1.6
COc1ccc2c3c([nH]c2c1)[C@@H](CO)N(C(=O)Nc1ccc(F)cc1)CC31CN(Cc2ccc(F)cc2)C1,0.3,nt,31.8*,nt,nt,1.0
C[C@@H]1CCCCO[C@H](CN(C)C(=O)CCC(F)(F)F)[C@H](C)CN([C@@H](C)CO)C(=O)c2cc(NS(=O)(=O)c3cccs3)ccc2O1,0.4,nt,3.7,10.4,-0.9,0.6
CC(=O)Nc1cccc(NC(=O)CN2c3cccc4cccc(c34)S2(=O)=O)c1,1.1,0.0,7.6,-4.6,1.1,24.4*
Fc1cccc(CN2C[C@@H]3N[C@H](C2)[C@@H]3c2ccc(-c3cccc(F)c3)cc2)c1,0.0,1.6,-29.5,99.2*,nt,-7.2
COc1ccc2c3c(n(C)c2c1)[C@H](CO)N(CC1CC1)CC31CN(C(=O)Nc2ccccc2)C1,0.2,nt,22.7*,nt,nt,-3.1
C[C@H](NC(=O)C[C@@H]1C[C@@H]2c3cc(NC(=O)CC4CC4)ccc3O[C@@H]2[C@H](CO)O1)c1ccccc1,0.1,-9.7,-3.9,-12.9,52.7,-0.6
COc1ccc(C(=O)NCCNc2nc3c(C)cccc3cc2C#N)cc1OC,0.0,5.7,28.8*,6.4,-1.2,3.4
O=C(c1ccc2c(c1)OCO2)N1CCCCN2[C@H](CO)[C@@H](c3ccc(-c4ccccc4)cc3)[C@@H]2C1,0.0,nt,26.9*,-8.2,1.2,1.1
CC(C)C[C@H]1CN([C@@H](Cc2ccc(O)cc2)CN2CCC[C@@H]2CN2C(=O)C(=O)NC[C@@H]2Cc2ccccc2)C(=O)C(=O)N1CC1CCCCCC1,0.5,-1.0,?,2.7,1.4,1.7
NC(=O)CC(NC(=O)c1cccc(Br)c1)c1ccc(NCC2CC2)c([N+](=O)[O-])c1 (configuration not stated),0.4,-5.1,-9.3,nt,0.1,-2.8
Cc1ccc(S(=O)(=O)N(C)C[C@H]2Oc3ccc(NS(=O)(=O)c4cn(C)cn4)cc3CC(=O)N([C@H](C)CO)C[C@@H]2C)cc1,-1.0,nt,nt,6.5,nt,1.1
O=C(N/N=C/c1cccs1)c1cccc(NC(=O)c2ccc(Cl)cc2)c1,0.0,35.2*,-0.5,nt,nt,-8.3
Cc1c(Cl)cccc1NS(=O)(=O)c1ccc2c(c1)C1C=CCC1C(c1ccc(C(=O)O)cc1)N2 (configuration not stated),nt,nt,nt,107.4*,nt,nt
OCC#CCSc1nnc(-c2cccc3ccccc23)o1,0.1,-0.5,92.8*,6.6,-2.0,0.6
CC(C)(C)c1ccccc1NC(=O)CN1C(=O)NC2(CCCCCC2)C1=O,0.2,nt,8.1,1.0,0.3,30.0*
C[C@H](CO)N1C[C@H](C)[C@H](CN(C)C(=O)Nc2ccc(C(F)(F)F)cc2)Oc2ccc(NC(=O)CCCCCC(=O)Nc3ccccc3N)cc2CC1=O,-0.4,nt,1.5,1.8,1.0,-3.5
Cc1ccc(S(=O)(=O)N(C)C[C@@H]2OCCCC[C@@H](C)Oc3ccc(NS(=O)(=O)c4c(C)noc4C)cc3C(=O)N([C@H](C)CO)C[C@@H]2C)cc1,0.0,-6.3,-2.2,3.9,0.7,1.8
COc1cc(NC(=O)[C@@H](Cc2ccccc2)NC(=O)[C@H]2O[C@@H](n3ccc(=O)[nH]c3=O)[C@H](O)[C@@H]2O)cc(OC)c1OC,0.1,5.6,42.9*,nt,nt,5.0
Cc1noc(C)c1S(=O)(=O)N(C)C[C@@H]1OCCCC[C@@H](C)Oc2ccc(NC(=O)CCCCCC(=O)Nc3ccccc3N)cc2C(=O)N([C@H](C)CO)C[C@@H]1C,-0.3,nt,-2.9,14.1,108.1*,1.8
Cc1ccc(C)c(NS(=O)(=O)c2cc(C(=O)NCc3ccncc3)ccc2C)c1,0.4,7.2,97.8*,3.9,-4.2,0.7
SMILES,XiGFP reactiv,FN deposit inh,DENV2 CPE,PGC1a acetyl inh,Cneo AK release,F508del corr
COc1ccc2c3c([nH]c2c1)[C@H](CO)N(Cc1ccccc1OC)CC31CN(S(=O)(=O)c2ccccc2)C1,0.4,nt,15.6,nt,nt,2.2
Cc1ccccc1-c1cc(C(=O)NCc2cccc(C(F)(F)F)c2)nn1CC1CC(c2cccc([N+](=O)[O-])c2)=NO1 (configuration not stated),0.3,-1.8,49.0*,-24.2,-3.6,2.6
COc1ccc(S(=O)(=O)N(C)C[C@H]2Oc3ccc(NC(=O)CCCN(C)C)cc3C(=O)N([C@@H](C)CO)C[C@H]2C)cc1,0.4,nt,33.5*,1.7,4.7,-1.4
Cc1noc(C)c1S(=O)(=O)Nc1ccc2c(c1)C(=O)N([C@@H](C)CO)C[C@@H](C)[C@H](CN(C)C(=O)CCCN(C)C)OCCCC[C@H](C)O2,-0.1,nt,nt,10.2,-4.3,4.8
O=C(c1cnccn1)N1CC[C@@H]2[C@H](CO)Nc3ccc(-c4ccccc4)cc3[C@@H]21,0.0,-6.3,?,14.1,-11.6,5.9
CC(C)CC#Cc1ccc([C@@H]2[C@H]3CN(C(=O)NC4CCCC4)CC(=O)N3[C@H]2CO)cc1,0.3,-1.1,3.0,8.8,nt,-2.3
CN1C(=O)c2cc(NC(=O)C3CCCC3)ccc2OC[C@H]2O[C@H](CC(=O)NCCc3ccncc3)CC[C@@H]21,0.0,-7.7,28.6*,-12.9,nt,1.0
CCCNC(=O)N(C)C[C@@H]1Oc2cc(-c3cncnc3)ccc2S(=O)(=O)N([C@@H](C)CO)C[C@@H]1C,-0.2,4.4,1.6,6.5,55.1,-0.7
C[C@H](CO)N1C[C@H](C)[C@@H](CN(C)Cc2ccncc2)Oc2ccc(N(C)C)cc2C1=O,-0.1,-7.4,47.3*,23.3,5.3,1.5
CN(C)CC(=O)N[C@H]1CC[C@@H](CCNC(=O)C2CCCC2)O[C@H]1CO,0.1,nt,-4.9,2.4,-0.5,-4.2
CN(Cc1ccccc1)S(=O)(=O)c1ccc(NC(=S)NC(=O)C2CCCC2)cc1,nt,nt,2.7,-9.9,-0.7,13.9*
O=C(c1cn(-c2ccccc2)nc1-c1ccccc1)N1CCN(c2ccccn2)CC1,0.2,9.1,6.9,-4.1,-8.7,-0.9
O=C(Nc1cccc(Cl)c1)c1ccccc1,0.0,2.9,28.2*,-1.3,-2.8,-0.9
